Sampled rows, rich in hits. Any-hit rate of the full collection: about 0.19%.
GASC1 inh = inhibitors of GASC-1 (KDM4C) histone demethylase, primary screen, biochemical, single concentration HTS. inhibition, % at 12.5 µM. Lysine-specific demethylase 4C (Homo sapiens), Q9H3R0. GST-KDM4C 2-372, H3K9me3 peptide, LANCE TR-FRET. 96,000 compounds, 0.15% hits;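 active means mean replicate inhibition above about 25%, with at least 55% of replicates also reaching it, limit read from the data, passing the limit was not always enough; inconclusive means only one of those two conditions met; inactive means neither condition met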
Target sequence (Q9H3R0 2-372 limits assumed): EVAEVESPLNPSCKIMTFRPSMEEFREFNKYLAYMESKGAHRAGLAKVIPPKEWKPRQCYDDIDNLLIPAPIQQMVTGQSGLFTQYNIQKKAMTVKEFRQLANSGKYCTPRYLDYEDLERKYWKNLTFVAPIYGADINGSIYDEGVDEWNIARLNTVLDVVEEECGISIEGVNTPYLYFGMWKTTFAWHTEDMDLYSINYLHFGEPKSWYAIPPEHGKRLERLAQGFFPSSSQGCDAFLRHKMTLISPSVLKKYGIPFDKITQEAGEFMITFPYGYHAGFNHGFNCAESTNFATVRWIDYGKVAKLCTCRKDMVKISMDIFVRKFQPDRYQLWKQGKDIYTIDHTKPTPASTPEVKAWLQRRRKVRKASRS
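System: N-terminal GST-fused human GASC-1 (KDM4C) fragment, residues 2-372; amount: enzyme final amount 10 nM; incubation: reaction 30 min RT, detection step 1 h RT; medium: HEPES buffer, pH 7.5, plus ascorbate; technique: LANCE TR-FRET, Eu antibody, ULight-streptavidin, EDTA, ex 340 nm, em 618/671 nm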
IDH1 mut inh = inhibitors of IDH1 R132H reductase, primary screen, biochemical, plate reader, single point; diaphorase/resazurin fluorescence, 60 min; 70,000 compounds, 0.18% hits; inhibition, % at 10 µM; AID 624101, 2012; Isocitrate dehydrogenase [NADP] cytoplasmic (Homo sapiens), O75874; in the data active means inhibition above about 34%; inconclusive means no clear call, values can overlap the other calls; inactive means below about 11%;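 further: 0% = DMSO and 100% = no enzyme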
* marks the source's active call; other numbers are inactive results; ! = repeats disagree.

For Cc1cc(C)c(NC(=O)CN(c2ccc(Br)cc2)S(C)(=O)=O)c(C)c1 the results were IDH1 mut inh 0.
For CN(C)C(=O)C[C@H]1C[C@@H]2c3cc(NC(=O)Nc4ccccc4)ccc3O[C@@H]2[C@H](CO)O1 the results were GASC1 inh 3 and IDH1 mut inh 0.
For CC(C)OC(=O)C(C)Sc1ncnc2scc(-c3ccc(Br)cc3)c12 (stereo not drawn) the results were IDH1 mut inh 0.
Screening COc1ccccc1C(=O)Nc1ccc2c(c1)OC[C@H](C)NC[C@@H](C)[C@H](OC)CN(C)C2=O returned GASC1 inh -1 and IDH1 mut inh 0.
CS(=O)(=O)N(CC(=O)Nc1cccc(Br)c1)c1cccc(Cl)c1 was read as IDH1 mut inh 0.
`Cc1ccc(S(=O)(=O)Nc2cc(S(=O)(=O)c3ccc(C)cc3)c(O)c3ccccc23)cc1` gave IDH1 mut inh 4.
`O=C(CN1CCOCC1)NCC[C@H]1CC[C@H](NC(=O)c2ccc3c(c2)OCO3)[C@H](CO)O1` gave GASC1 inh 50* and IDH1 mut inh 61*.
For COc1ccc(C(=O)C(C)Oc2cccc(NC(=O)c3ccccc3[N+](=O)[O-])c2)cc1 (stereo not drawn) the results were IDH1 mut inh 0.
Screening CCc1cccc(OCC(=O)Nc2ccc(OC)cc2[N+](=O)[O-])c1 returned IDH1 mut inh 1.
O=C(CSC1=NCCN1)C1COc2ccccc2O1 (stereo not drawn) was read as IDH1 mut inh 39*.
For C[C@@H]1CN([C@H](C)CO)S(=O)(=O)c2ccc(C#CC3CC3)cc2O[C@H]1CN(C)Cc1cccnc1 the results were GASC1 inh -1 and IDH1 mut inh 60*.
`C[C@H]1CN([C@@H](C)CO)S(=O)(=O)c2ccc(C#Cc3ccncc3)cc2O[C@@H]1CN(C)S(=O)(=O)c1ccccc1` gave GASC1 inh 28* and IDH1 mut inh 12.
For C[C@H](CO)N1C[C@H](C)[C@H](CN(C)Cc2ccccn2)Oc2ncc(C#CC3(O)CCCC3)cc2C1=O the results were GASC1 inh -1 and IDH1 mut inh -2.
`CC(NC(=O)c1ccccc1NC(=O)C1COc2ccccc2O1)c1ccccc1` (stereo not drawn) gave IDH1 mut inh 0.
Screening COC(=O)[C@]1(C)CCC[C@@]2(C)[C@H]1CC=C(C)[C@@H]2CCc1ccoc1 returned IDH1 mut inh 5.
`C[C@@H]1CN([C@@H](C)CO)S(=O)(=O)c2ccc(C#CC3CC3)cc2O[C@H]1CN(C)Cc1cccnc1` gave GASC1 inh 0.
`COc1ccccc1C#Cc1cnc2c(c1)C(=O)N([C@@H](C)CO)C[C@H](C)[C@H](CN(C)C)O2` gave GASC1 inh 29* and IDH1 mut inh -1.
`Cc1cc(C)nc(SCC(=O)Nc2ccc(C(=O)O)cc2)n1` gave IDH1 mut inh 0.
For Cc1ccc(-c2nc3ccccc3s2)cc1NC(=O)COc1ccc(Br)cc1 the results were IDH1 mut inh 0.
`O=C(OCC1OC(Oc2ccc(O)cc2COC(=O)C2(O)C(O)CCC(=O)C2O)C(O)C(O)C1O)c1ccccc1` (stereo not drawn) gave IDH1 mut inh 36*.
`O=C(CSc1nc(O)cc(=O)[nH]1)N(c1ccccc1)c1ccccc1` gave IDH1 mut inh 0.
For CC(C)CC#Cc1ccc2c(c1)O[C@@H](CN(C)C(=O)Cc1cccnc1)[C@H](C)CN([C@H](C)CO)S2(=O)=O the results were GASC1 inh -1 and IDH1 mut inh 38*.
Screening CCC(=O)N[C@@H]1CC[C@H](CCn2cc(-c3cccc(OC)c3)nn2)O[C@H]1CO returned GASC1 inh 0 and IDH1 mut inh 0.
Screening COc1ccccc1C#Cc1cnc2c(c1)C(=O)N([C@@H](C)CO)C[C@@H](C)[C@@H](CN(C)C)O2 returned GASC1 inh -1 and IDH1 mut inh 0.
Screening CCCC#Cc1ccc2c(c1)O[C@H](CN(C)Cc1cncnc1)[C@@H](C)CN([C@@H](C)CO)S2(=O)=O returned GASC1 inh 39* and IDH1 mut inh 24.
`O=C(O[C@H]1[C@H](Oc2ccccc2COC(=O)C2(O)C=CCCC2=O)O[C@H](CO)[C@@H](O)[C@@H]1O)c1ccccc1` (stereo partly drawn) gave IDH1 mut inh 0.
COC(=O)c1c(NC(=S)Nc2cccc(S(=O)(=O)N3CCOCC3)c2)sc2c1CCC2 was read as IDH1 mut inh 0.
Cc1ccc(S(=O)(=O)N[C@H]2CC[C@H](CCNC(=O)C3CCCCC3)O[C@H]2CO)cc1 was read as GASC1 inh 72* and IDH1 mut inh 67*.
`O=C(O)C(c1ccccc1)N1C(=O)/C(=C/c2ccncc2)SC1=S` (stereo not drawn) gave IDH1 mut inh 66*.
For COC(=O)c1c(-c2ccc(Br)cc2)csc1NC(=O)C1CCCCC1C(=O)O (stereo not drawn) the results were IDH1 mut inh 0.
CC(C)C(C(=O)O)N1C(=O)/C(=C/c2ccccc2)SC1=S (stereo not drawn) was read as IDH1 mut inh 1.
C[C@H]1CN([C@@H](C)CO)S(=O)(=O)c2ccc(C#CC3CCCCC3)cc2O[C@H]1CN(C)C(=O)Cc1ccncc1 was read as GASC1 inh -1.
Screening CC(C)NC(=O)N[C@H]1CC[C@H](CCNC(=O)C2CCC2)O[C@H]1CO returned GASC1 inh 27* and IDH1 mut inh 0.
Cc1ccc(S(=O)(=O)NCC[C@H]2CC[C@@H](NC(=O)c3cccc(F)c3)[C@@H](CO)O2)cc1 was read as GASC1 inh 44* and IDH1 mut inh 1.
O=C(NCc1ccccn1)c1cnn2c1NC(c1cccs1)CC2C(F)(F)F (stereo not drawn) was read as IDH1 mut inh 0.
Screening O=C1Oc2cc(O)cc(O)c2[C@@H](c2ccc(O)cc2)[C@H]1[C@H]1C(=O)Oc2cc(O)cc(O)c2[C@H]1c1ccc(O)cc1 returned IDH1 mut inh 52*.
For O=C(O)CNC(=O)C1COc2ccccc2O1 (stereo not drawn) the results were IDH1 mut inh 0.
For C[C@@H]1CN([C@@H](C)CO)C(=O)c2cc(NC(=O)CCC(F)(F)F)ccc2O[C@@H](C)CCCCO[C@@H]1CN(C)Cc1ccncc1 the results were GASC1 inh -1.
Screening N#Cc1cccc(-c2ccc(C3[C@@H]4CN(C(=O)c5ccncc5)C[C@H]3N4)cc2)c1 (stereo partly drawn) returned GASC1 inh 0.
`O=C(Cn1nnc(-c2ccccc2)n1)Nc1ccccc1C(=O)O` gave IDH1 mut inh 0.
`Cc1ccc(S(=O)(=O)N(C)C[C@@H]2Oc3ncc(-c4ccncc4)cc3C(=O)N([C@@H](C)CO)C[C@H]2C)cc1` gave GASC1 inh 39* and IDH1 mut inh 2.
`CCC(=O)N[C@@H]1CC[C@H](CCn2cc(-c3cccc(OC)c3)nn2)O[C@@H]1CO` gave GASC1 inh 29* and IDH1 mut inh 0.
CO[C@@H]1CN(C)C(=O)c2ccc(NS(=O)(=O)c3ccc(Cl)cc3)cc2OC[C@H](C)NC[C@H]1C was read as GASC1 inh -1 and IDH1 mut inh 0.

Source: PubChem (Broad Institute)
